Calls of active or inactive are those of the source. The calls are words filed in the database; no cut-off is given here.
Columns and labels:
HL-60 [1] = assay: Drug uptake in human HL60 cells with normal morphology at 50 uM incubated for 18 hrs by fluorescence microscopy; type: ADME, cell-based; conditions: hl-60, 18 h
How it was run: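 HL-60 cells were treated with 50 µM compound for 18 h, washed with PBS, resuspended in HBSS and mounted as native slides. Cells were imaged by inverted fluorescence microscopy at 40×, with excitation 360/40 and emission 470/40. The fluorescence channel was merged with brightfield images.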

HL-60 [2] = assay: Cell cycle arrest in human HL60 cells assessed as accumulation at S phase at 25 uM incubated for 72 hrs by flow cytometry (reference value: 40.30 +/- 3.15%); type: functional
HL-60 [3] = assay: Antiproliferative activity against human HL60 cells assessed as cell number at 25 uM incubated for 24 hrs by Coulter counting method; type: functional
How it was run: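 HL-60 cells in RPMI with 10% heat-inactivated FCS, antibiotics and amphotericin, 37 °C, 5% CO2, seeded in 60 mm dishes. Compound added at 5, 15 or 25 µM for 24, 48 or 72 h. Absolute cell counts taken by Coulter counter and expressed as percentage of untreated control. Mean ± SD of at least three independent experiments; one-way ANOVA with Tukey test, p < 0.05.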

[4] = target: T1, DNA topoisomerase 1 (Homo sapiens) (UniProt P11387); assay: Inhibition of human topoisomerase 1 assessed as reduction in pBR322 DNA relaxation of relaxation at 5 uM by DNA unwinding assay
T1 sequence (whole entry): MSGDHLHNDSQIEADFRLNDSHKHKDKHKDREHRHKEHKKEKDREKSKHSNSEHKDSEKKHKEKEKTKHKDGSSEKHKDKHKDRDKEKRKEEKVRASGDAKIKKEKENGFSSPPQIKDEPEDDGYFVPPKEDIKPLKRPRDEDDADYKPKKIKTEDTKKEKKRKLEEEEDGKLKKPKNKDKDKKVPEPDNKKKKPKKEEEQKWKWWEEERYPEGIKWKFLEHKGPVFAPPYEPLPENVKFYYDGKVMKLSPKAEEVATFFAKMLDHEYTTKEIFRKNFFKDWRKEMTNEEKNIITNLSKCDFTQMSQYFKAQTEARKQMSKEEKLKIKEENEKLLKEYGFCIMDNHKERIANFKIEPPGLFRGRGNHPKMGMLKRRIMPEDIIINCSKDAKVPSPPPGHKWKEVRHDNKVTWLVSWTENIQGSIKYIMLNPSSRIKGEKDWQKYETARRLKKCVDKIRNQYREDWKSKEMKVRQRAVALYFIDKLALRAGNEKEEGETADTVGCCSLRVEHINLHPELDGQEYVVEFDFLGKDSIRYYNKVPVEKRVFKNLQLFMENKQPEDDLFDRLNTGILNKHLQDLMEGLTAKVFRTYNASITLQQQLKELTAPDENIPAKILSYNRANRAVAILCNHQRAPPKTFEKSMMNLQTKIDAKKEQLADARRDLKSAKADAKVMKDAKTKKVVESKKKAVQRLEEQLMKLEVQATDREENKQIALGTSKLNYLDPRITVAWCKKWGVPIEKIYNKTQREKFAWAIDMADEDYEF

Nucleic Acid = assay: Binding affinity to calf thymus DNA at 9.6 uM by spectrofluorimetric titration assay; type: nucleic-acid assay; conditions: Bos taurus
How it was run: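 Fluorescence titration at 25 °C in 0.01 M Tris, pH 7.4. Compound (9.58 × 10^-6 M) was titrated with ctDNA from 0 to 2.57 × 10^-4 M bp, excited at 384 nm, and emission recorded from 400 to 600 nm. K and n were obtained from McGhee–von Hippel fits of Scatchard data.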

HL-60 [5] = assay: Induction of apoptosis in human HL60 cells at 5 to 25 uM incubated for 24 hrs by AnnexinV/propidium iodide staining method; type: functional, cell-based
How it was run: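 HL-60 cells (1.5 × 10^5) were treated at 5–25 µM for 24, 48 or 72 h and harvested. They were stained with Annexin V-FITC for 10 min in HEPES/CaCl2/NaCl binding buffer, washed, briefly stained with PI (1 mg/mL) and analysed by flow cytometry for apoptosis and necrosis. Mean ± SD, n ≥ 3.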

HL-60 [6] = assay: Induction of necrosis in human HL60 cells at 5 to 25 uM incubated for 24 hrs by AnnexinV/propidium iodide staining method; type: functional, cell-based
How it was run: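 HL-60 cells (1.5 × 10^5) were exposed to compound, then stained 10 min with Annexin V-FITC in HEPES/CaCl2/NaCl binding buffer. Cells were washed, briefly stained with propidium iodide and analysed by flow cytometry for apoptotic and necrotic fractions. Mean ± SD of at least three independent experiments.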

Structure (SMILES) | Drug uptake (HL-60 [1]) | Activity (HL-60 [2]) | Activity (HL-60 [3]) [%] | Activity [4] | Activity (Nucleic Acid) | Activity (HL-60 [5]) | Activity (HL-60 [6])
CCCCCCNC(=N)Nc1ccc2cc3ccc(NC(=N)NCCCCCC)cc3nc2c1.Cl.Cl.O | Active | 22.5% | 76.71 | Active | Active | – | –
CCNC(=N)Nc1ccc2cc3ccc(NC(=N)NCC)cc3nc2c1.Cl.Cl.O | – | inactive | 71.98 | Active | – | inactive | inactive
